The subject of series [1] is Saccharomyces cerevisiae. The series is described as follows: Antimicrobial activity against Saccharomyces cerevisiae AD by serial dilution microplate method. The class given is functional. The gist of the method: (§1)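 Saccharomyces cerevisiae AD lacks the seven genes for the main drug-exporting membrane proteins. ADCDR1 is AD transformed with a plasmid carrying the gene for Candida albicans Cdr1p drug exporter. MIC was read by serial dilution in microplates.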

For series [2], the system named is Saccharomyces cerevisiae. The series is described as follows: Antimicrobial activity against Saccharomyces cerevisiae ADCDR1 by serial dilution microplate method. The class given is functional. The gist of the method: as §1
The test system of series [3] is Nakaseomyces glabratus. Kind of series: Antifungal activity against Candida glabrata by serial dilution microplate method. The class given is functional.
Series [4] relates to Candida tropicalis. The series is described as follows: Antifungal activity against Candida tropicalis by serial dilution microplate method. The class given is functional.
Series [5] deals with Candida albicans. The series is described as follows: Antifungal activity against Candida albicans by serial dilution microplate method. The class given is functional.
Series [6] can be described thus: Inhibition of Candida albicans glucosamine-6P synthase by Elson-Morgan method. The procedure, abridged: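 Enzyme was Candida albicans GlcN-6P synthase purified to near homogeneity. Reactions ran in 25 mM phosphate buffer, pH 6.9, with 1 mM EDTA and 1 mM DTT, D-Fru-6P (0.5–7.5 mM) and L-glutamine (0.625–10 mM), plus inhibitor. Product was measured by a modified Elson–Morgan method. IC50 and Ki are means of three experiments, with SD.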

In series [7] the test system is Candida albicans. Kind of series: Drug uptake in Candida albicans assessed as uptake rate per mg dry weight. The class given is ADME, organism-based. Conditions: in vivo.
The target in series [8] is Glucose-6-phosphate isomerase (Saccharomyces cerevisiae S288c) (UniProt P12709). The series is described as follows: Inhibition of yeast phosphoglucose isomerase upto 20 mM.

From ChEMBL document CHEMBL1140549, “Rational design of N-alkyl derivatives of 2-amino-2-deoxy-d-glucitol-6P as antifungal agents” (Bioorg Med Chem Lett, 2007) come the findings set out here.

Converted amounts (≈) assume the structure as drawn. The source made the active and inactive calls. No cut-off for these calls is given here.

Sequence of Glucose-6-phosphate isomerase (Saccharomyces cerevisiae S288c) (P12709 whole entry): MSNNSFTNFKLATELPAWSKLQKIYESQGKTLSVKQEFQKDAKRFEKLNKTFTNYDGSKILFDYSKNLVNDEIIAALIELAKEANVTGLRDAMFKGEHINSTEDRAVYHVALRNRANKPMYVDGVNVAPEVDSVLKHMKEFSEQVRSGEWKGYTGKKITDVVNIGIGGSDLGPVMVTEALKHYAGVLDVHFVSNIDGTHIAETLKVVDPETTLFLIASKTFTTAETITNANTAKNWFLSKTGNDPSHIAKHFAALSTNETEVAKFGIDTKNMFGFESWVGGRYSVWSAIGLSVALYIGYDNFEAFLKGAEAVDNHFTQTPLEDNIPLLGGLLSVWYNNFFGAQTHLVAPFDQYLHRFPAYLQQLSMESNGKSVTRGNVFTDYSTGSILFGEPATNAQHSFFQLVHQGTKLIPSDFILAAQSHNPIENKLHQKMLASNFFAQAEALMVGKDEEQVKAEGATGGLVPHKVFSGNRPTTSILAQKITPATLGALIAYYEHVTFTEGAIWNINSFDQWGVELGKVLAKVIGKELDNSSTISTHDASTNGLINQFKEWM

The MIC is the least concentration at which growth counts as inhibited. Low values mean inhibition by little substance, high ones a need for much substance. As to `OC(Cn1cncn1)(Cn1cncn1)c1ccc(F)cc1F` [FLUCONAZOLE], the minimum inhibitory concentration (MIC) in series [1] was 4 µg/mL (≈ 13.1 µM); in series [2], 32 µg/mL (≈ 104 µM); in series [3], 16 µg/mL (≈ 52.2 µM); in series [4] it was 16 µg/mL (≈ 52.2 µM); in series [5] it was 8 µg/mL (≈ 26.1 µM).

A word on the IC50: it is the concentration needed to halve the response being measured. Read a low IC50 as greater potency. Usually Ki stands for a dissociation constant, usually derived from enzyme kinetics or from competition with a known ligand. As for `CCCCN[C@@H](CO)[C@@H](O)[C@H](O)[C@H](O)COP(=O)(O)O`, the minimal inhibitory concentration (MIC) in series [1] was found to be 1250 µg/mL (≈ 3940 µM); in series [2], 1250 µg/mL (≈ 3940 µM); in series [3], 1250 µg/mL (≈ 3940 µM); in series [4], 1250 µg/mL (≈ 3940 µM); in series [5], 625 µg/mL (≈ 1970 µM). In addition, the IC50 in series [6] was 115 µM. Besides, in series [6], the affinity corresponds to a Ki of 20 µM. Besides, the Drug uptake in series [7] stood at 3.4 nmol/mg/min. Besides, the outcome in series [8] was inactive.

With `CCN[C@@H](CO)[C@@H](O)[C@H](O)[C@H](O)COP(=O)(O)O`, the minimal inhibitory concentration (MIC) in series [1] was 2500 µg/mL (≈ 8640 µM); in series [2], 2500 µg/mL (≈ 8640 µM); in series [3], 2500 µg/mL (≈ 8640 µM); in series [4], 2500 µg/mL (≈ 8640 µM); in series [5] it was 1250 µg/mL (≈ 4320 µM). Further, in series [6], the IC50 was determined as 180 µM. The same compound returned a Ki in series [6] of 26 µM. For the same compound, in series [7], the Drug uptake was found to be 2.9 nmol/mg/min. Also, the result in series [8] was inactive.

Turning to `CCCN(CCC)[C@@H](CO)[C@@H](O)[C@H](O)[C@H](O)COP(=O)(O)O`, the MIC in series [1] is 80 µg/mL (≈ 232 µM); in series [2] it was 160 µg/mL (≈ 463 µM); in series [3] it was 625 µg/mL (≈ 1810 µM); in series [4], 625 µg/mL (≈ 1810 µM); in series [5], 160 µg/mL (≈ 463 µM). Also, the half-inhibitory concentration (IC50) in series [6] turned out to be 52 µM. The compound further gave a Ki in series [6] of 10 µM. Further, the Drug uptake in series [7] came to 4.7 nmol/mg/min. Besides, the result in series [8] was inactive.

Regarding `CCN(CC)[C@@H](CO)[C@@H](O)[C@H](O)[C@H](O)COP(=O)(O)O`, the MIC in series [1] turned out to be 310 µg/mL (≈ 977 µM); in series [2] it was 310 µg/mL (≈ 977 µM); in series [3], 625 µg/mL (≈ 1970 µM); in series [4], 625 µg/mL (≈ 1970 µM); in series [5], 310 µg/mL (≈ 977 µM). In series [6], this compound registered a 50% inhibitory concentration (IC50) of 40 µM. Further, in series [6], the affinity, expressed as Ki, was 8 µM. In series [7], the Drug uptake is on record as 3.9 nmol/mg/min. Moreover, the result in series [8] was inactive.

In the case of `CCCCCCN[C@@H](CO)[C@@H](O)[C@H](O)[C@H](O)COP(=O)(O)O`, the minimum inhibitory concentration (MIC) is 310 µg/mL (≈ 898 µM) in series [1]; 310 µg/mL (≈ 898 µM) in series [2]; 625 µg/mL (≈ 1810 µM) in series [3]; 310 µg/mL (≈ 898 µM) in series [4]; 625 µg/mL (≈ 1810 µM) in series [5]. This compound also had an IC50 in series [6] of 290 µM. The compound further showed a Ki in series [6] of 49 µM. Besides, the Drug uptake in series [7] was 4.8 nmol/mg/min. Besides, in series [8], the outcome was inactive.

In the case of `CCCCN(CCCC)[C@@H](CO)[C@@H](O)[C@H](O)[C@H](O)COP(=O)(O)O`, the MIC stood at 1250 µg/mL (≈ 3350 µM) in series [1]; 1250 µg/mL (≈ 3350 µM) in series [2]; 1250 µg/mL (≈ 3350 µM) in series [3]; 2500 µg/mL (≈ 6700 µM) in series [4]; 312 µg/mL (≈ 836 µM) in series [5]. Further, the half-maximal inhibitory concentration (IC50) in series [6] came out at 82 µM. The inhibition constant Ki in series [6] came to 12 µM. For the same compound, the Drug uptake in series [7] was determined as 5 nmol/mg/min. Further, the result in series [8] was inactive.

With `N[C@@H](CO)[C@@H](O)[C@H](O)[C@H](O)COP(=O)(O)O`, the minimal inhibitory concentration (MIC) in series [1] amounted to 5000 µg/mL (≈ 19100 µM); in series [2], 5000 µg/mL (≈ 19100 µM); in series [3], 10000 µg/mL (≈ 38300 µM); in series [4], 10000 µg/mL (≈ 38300 µM); in series [5], 5000 µg/mL (≈ 19100 µM). The compound further showed an IC50 in series [6] of 230 µM. Further, in series [6], the Ki was found to be 35 µM. Besides, the Drug uptake in series [7] stood at 1.1 nmol/mg/min. Also, the outcome in series [8] was inactive.
